Assay results: ChEMBL document CHEMBL1133607, “Nonpeptide analogues of dynorphin A(1-8): design, synthesis, and pharmacological evaluation of kappa-selective agonists” (J Med Chem, 2000)
pKi: −log10 of the molar value. Residues, ends and D or L forms follow the SMILES beside them. *: point of attachment. X1 = CC1C2Cc3ccc(O)cc3[C@]1(C)CCN2CC1C[C@]1(C(=O)*)c1ccccc1

Legend:
Cavia porcellus = species: Cavia porcellus; test: Ratio of affinity towards delta to kappa opioid receptor
[1] = target: Delta-type opioid receptor (Rattus norvegicus, UniProt P33533); test: Displacement of [3H]diprenorphine opioid receptor delta 1 on crude membrane fractions obtained from the whole rat brain (minus cerebellum); format: tissue-based
Delta-type opioid receptor, sequence (P33533 whole entry): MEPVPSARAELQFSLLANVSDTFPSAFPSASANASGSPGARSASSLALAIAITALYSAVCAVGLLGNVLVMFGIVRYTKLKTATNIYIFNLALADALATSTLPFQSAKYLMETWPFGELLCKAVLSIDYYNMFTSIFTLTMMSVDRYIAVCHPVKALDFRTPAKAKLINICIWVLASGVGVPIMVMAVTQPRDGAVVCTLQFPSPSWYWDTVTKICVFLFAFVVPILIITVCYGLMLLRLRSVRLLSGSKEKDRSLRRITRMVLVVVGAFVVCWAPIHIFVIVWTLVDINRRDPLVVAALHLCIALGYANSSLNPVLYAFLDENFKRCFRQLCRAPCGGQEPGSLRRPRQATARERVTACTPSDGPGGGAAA
In short: (§1)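 Rat whole-brain (minus cerebellum) crude membranes, 1 mg protein/tube, in 50 mM Tris-HCl pH 7.4 with aprotinin, leupeptin and bacitracin. […] U50,488 and DAMGO (300 nM each) saturate κ and µ sites; 1 µM DPDPE defines nonspecific binding. Compounds tested at 10^-11 to 10^-5 M. Ki values are the mean of three experiments in duplicate.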

Mu-type opioid receptor = Mu-type opioid receptor (Rattus norvegicus, UniProt P33535); test: Displacement of [3H]diprenorphine from opioid receptor mu 1 on crude membrane fractions obtained from whole rat brain (minus cerebellum); format: tissue-based
Mu-type opioid receptor, sequence (P33535 whole entry): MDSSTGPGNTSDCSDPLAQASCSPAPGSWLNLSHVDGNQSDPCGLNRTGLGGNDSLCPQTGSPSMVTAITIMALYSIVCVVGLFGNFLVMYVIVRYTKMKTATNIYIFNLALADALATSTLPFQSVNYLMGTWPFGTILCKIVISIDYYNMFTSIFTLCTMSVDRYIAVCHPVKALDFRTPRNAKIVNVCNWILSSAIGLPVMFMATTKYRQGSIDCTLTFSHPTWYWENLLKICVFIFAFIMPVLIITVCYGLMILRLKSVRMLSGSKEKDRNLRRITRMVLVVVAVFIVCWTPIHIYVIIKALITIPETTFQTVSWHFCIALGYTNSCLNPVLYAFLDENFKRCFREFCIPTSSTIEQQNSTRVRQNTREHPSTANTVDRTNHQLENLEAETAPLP
In short: as §1, with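 “and DADLE” for “and DAMGO”, “and δ” for “and µ”, “µM DAMGO” for “µM DPDPE”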

[2] = target: Opioid receptors; mu & kappa (UniProt P41145+P35372); test: Ratio of affinity towards mu and kappa opioid receptors; format: protein assay
Opioid receptors; mu & kappa, sequence (P35372 whole entry, looked up): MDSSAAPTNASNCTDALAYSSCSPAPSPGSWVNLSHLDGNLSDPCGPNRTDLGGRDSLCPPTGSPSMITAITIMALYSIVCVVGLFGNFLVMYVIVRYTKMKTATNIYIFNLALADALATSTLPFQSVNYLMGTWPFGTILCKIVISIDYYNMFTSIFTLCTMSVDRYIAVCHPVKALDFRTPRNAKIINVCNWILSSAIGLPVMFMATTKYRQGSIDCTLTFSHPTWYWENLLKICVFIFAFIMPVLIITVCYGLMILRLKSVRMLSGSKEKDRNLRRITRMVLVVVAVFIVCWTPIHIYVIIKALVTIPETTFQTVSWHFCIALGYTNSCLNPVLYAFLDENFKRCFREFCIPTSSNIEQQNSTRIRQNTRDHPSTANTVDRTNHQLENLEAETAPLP
Opioid receptors; mu & kappa, sequence (P41145 whole entry, looked up): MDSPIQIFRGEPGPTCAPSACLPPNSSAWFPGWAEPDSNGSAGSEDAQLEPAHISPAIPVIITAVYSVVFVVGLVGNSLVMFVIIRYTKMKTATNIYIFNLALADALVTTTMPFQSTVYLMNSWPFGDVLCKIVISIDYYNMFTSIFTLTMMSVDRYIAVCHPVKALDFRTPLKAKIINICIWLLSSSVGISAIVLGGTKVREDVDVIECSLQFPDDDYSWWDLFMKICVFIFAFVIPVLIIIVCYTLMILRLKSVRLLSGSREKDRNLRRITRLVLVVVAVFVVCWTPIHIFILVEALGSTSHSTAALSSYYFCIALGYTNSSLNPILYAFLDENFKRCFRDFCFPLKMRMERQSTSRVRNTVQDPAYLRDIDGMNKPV

[3] = target: Kappa-type opioid receptor (Cavia porcellus, UniProt P41144); test: Displacement of [3H]-U-69,593 from Opioid receptor kappa 1 in guinea pig cerebellar.
Kappa-type opioid receptor, sequence (P41144 whole entry): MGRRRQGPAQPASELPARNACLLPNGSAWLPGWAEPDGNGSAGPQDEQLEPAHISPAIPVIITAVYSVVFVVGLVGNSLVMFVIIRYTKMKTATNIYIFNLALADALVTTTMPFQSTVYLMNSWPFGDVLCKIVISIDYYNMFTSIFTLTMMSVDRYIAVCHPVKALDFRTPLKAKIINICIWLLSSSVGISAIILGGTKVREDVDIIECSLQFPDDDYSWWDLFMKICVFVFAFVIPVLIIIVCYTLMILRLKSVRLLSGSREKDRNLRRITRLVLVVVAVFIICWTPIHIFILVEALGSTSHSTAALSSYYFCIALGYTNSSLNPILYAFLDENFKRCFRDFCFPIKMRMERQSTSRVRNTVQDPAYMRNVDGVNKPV

Row | Structure (SMILES) | Selectivity ratio (Cavia porcellus) | pKi [1] | pKi (Mu-type opioid receptor) | Selectivity ratio [2] | pKi [3]
1 | CC(C)CC(NC(=O)CNC(=O)[C@]1(c2ccccc2)CC1CN1CC[C@@]2(C)c3cc(O)ccc3CC1C2C)C(=O)NCCCCN=C(N)N (stereo not given in full) | 52.1 | 5.46 | 5.21 | 91.7 | 7.17
2 | CCC(=N)NCCCCCCNC(=O)C(CC(C)C)NC(=O)CNC(=O)[C@]1(c2ccccc2)CC1CN1CC[C@@]2(C)c3cc(O)ccc3CC1C2C (stereo not given in full) | 108 | 5.30 | 5.38 | 89.8 | 7.33
3 | CC(C)CC(NC(=O)[C@]1(c2ccccc2)CC1CN1CC[C@@]2(C)c3cc(O)ccc3CC1C2C)C(=O)NCCCN=C(N)N (stereo not given in full) |  |  | 5.61 | 8.7 | 6.55
4 | CC(C)CC(NC(=O)[C@]1(c2ccccc2)CC1CN1CC[C@@]2(C)c3cc(O)ccc3CC1C2C)C(=O)NCCCCN=C(N)N (stereo not given in full) |  |  | 5.53 | 11.8 | 6.60
5 | CCCCC(=N)NCCCCCCNC(=O)C(CC(C)C)NC(=O)[C@]1(c2ccccc2)CC1CN1CC[C@@]2(C)c3cc(O)ccc3CC1C2C (stereo not given in full) | 40.2 | 5.49 | 5.65 | 27.9 | 7.09
6 | CC(C)CC(NC(=O)[C@]1(c2ccccc2)CC1CN1CC[C@@]2(C)c3cc(O)ccc3CC1C2C)C(=O)NCCCN (stereo not given in full) |  |  | 5.37 | 11.5 | 6.43
7 | CCCC(=N)NCCCCCNC(=O)C(CC(C)C)NC(=O)[C@]1(c2ccccc2)CC1CN1CC[C@@]2(C)c3cc(O)ccc3CC1C2C (stereo not given in full) |  |  | 5.70 | 12.8 | 6.81
8 | CC(C)CC(NC(=O)CNC(=O)[C@]1(c2ccccc2)CC1CN1CC[C@@]2(C)c3cc(O)ccc3CC1C2C)C(=O)NCCCNC(=N)N (stereo not given in full) |  | 5.43 | 5.03 |  | 7.14
9 | CCCCC(=N)NCCCCCNC(=O)C(CC(C)C)NC(=O)[C@]1(c2ccccc2)CC1CN1CC[C@@]2(C)c3cc(O)ccc3CC1C2C (stereo not given in full) | 36.6 | 5.44 | 5.62 | 24.3 | 7.01
10 | CCCC(=N)NCCCCNC(=O)C(CC(C)C)NC(=O)[C@]1(c2ccccc2)CC1CN1CC[C@@]2(C)c3cc(O)ccc3CC1C2C (stereo not given in full) |  |  | 5.64 | 11.2 | 6.69
11 | CCC(=N)NCCCCCNC(=O)C(CC(C)C)NC(=O)[C@]1(c2ccccc2)CC1CN1CC[C@@]2(C)c3cc(O)ccc3CC1C2C (stereo not given in full) |  |  | 5.66 | 14.8 | 6.83
12 | CC(C)CC(NC(=O)[C@]1(c2ccccc2)CC1CN1CC[C@@]2(C)c3cc(O)ccc3CC1C2C)C(=O)NCCCCCCN=C(N)N (stereo not given in full) | 20.3 | 5.55 | 5.58 | 18.9 | 6.86
13 | CCC(=N)NCCCCCNC(=O)C(CC(C)C)NC(=O)CNC(=O)[C@]1(c2ccccc2)CC1CN1CC[C@@]2(C)c3cc(O)ccc3CC1C2C (stereo not given in full) | 81.6 | 5.25 | 5.32 | 70.5 | 7.16
14 | CC(C)CC(NC(=O)CNC(=O)[C@]1(c2ccccc2)CC1CN1CC[C@@]2(C)c3cc(O)ccc3CC1C2C)C(=O)NCCCCCNC(=N)N (stereo not given in full) |  | 5.46 | 5.41 |  | 7.32
15 | CCC(=N)NCCCCNC(=O)C(CC(C)C)NC(=O)CNC(=O)[C@]1(c2ccccc2)CC1CN1CC[C@@]2(C)c3cc(O)ccc3CC1C2C (stereo not given in full) | 55.2 | 5.01 | 5.13 | 42.6 | 6.76
16 | CC(C)CC(NC(=O)CNC(=O)[C@]1(c2ccccc2)CC1CN1CC[C@@]2(C)c3cc(O)ccc3CC1C2C)C(=O)NCCCN=C(N)N (stereo not given in full) | 51.4 |  |  | 128 | 
17 | CCCCC(=N)NCCCCNC(=O)C(CC(C)C)NC(=O)[C@]1(c2ccccc2)CC1CN1CC[C@@]2(C)c3cc(O)ccc3CC1C2C (stereo not given in full) |  |  | 5.67 | 18.3 | 6.94
18 | CCC(=N)NCCCCNC(=O)C(CC(C)C)NC(=O)[C@]1(c2ccccc2)CC1CN1CC[C@@]2(C)c3cc(O)ccc3CC1C2C (stereo not given in full) |  |  | 5.66 | 11.5 | 6.72
19 | CCCCC(=N)NCCCNC(=O)C(CC(C)C)NC(=O)[C@]1(c2ccccc2)CC1CN1CC[C@@]2(C)c3cc(O)ccc3CC1C2C (stereo not given in full) |  |  | 5.65 | 16 | 6.86
20 | CC(C)CC(NC(=O)CNC(=O)[C@]1(c2ccccc2)CC1CN1CC[C@@]2(C)c3cc(O)ccc3CC1C2C)C(=O)NCCCCCCN=C(N)N (stereo not given in full) | 84.2 |  |  | 94.3 | 
21 | CC(C)CC(NC(=O)CNC(=O)[C@]1(c2ccccc2)CC1CN1CC[C@@]2(C)c3cc(O)ccc3CC1C2C)C(=O)NCCCCCCN (stereo not given in full) | 76 | 5.22 | 5.09 | 101 | 7.10

Row | Structure (SMILES) | Selectivity ratio (Cavia porcellus) | pKi [1] | pKi (Mu-type opioid receptor) | Selectivity ratio [2] | pKi [3]
22 | CCCCC(=N)NCCCNC(=O)C(CC(C)C)NC(=O)CNC(=O)[C@]1(c2ccccc2)CC1CN1CC[C@@]2(C)c3cc(O)ccc3CC1C2C (stereo not given in full) | 275 | 5.31 | 5.46 | 192 | 7.74
23 | CCCC(=N)NCCCCCNC(=O)C(CC(C)C)NC(=O)CNC(=O)[C@]1(c2ccccc2)CC1CN1CC[C@@]2(C)c3cc(O)ccc3CC1C2C (stereo not given in full) | 79.8 | 5.28 | 5.14 | 110 | 7.19
24 | CCCC(=N)NCCCNC(=O)C(CC(C)C)NC(=O)[C@]1(c2ccccc2)CC1CN1CC[C@@]2(C)c3cc(O)ccc3CC1C2C (stereo not given in full) |  |  | 5.45 | 15 | 6.62
25 | CC(C)CC(NC(=O)[C@]1(c2ccccc2)CC1CN1CC[C@@]2(C)c3cc(O)ccc3CC1C2C)C(=O)NCCCCCN (stereo not given in full) |  |  | 5.49 | 11.8 | 6.56
26 | CCC(=N)NCCCNC(=O)C(CC(C)C)NC(=O)[C@]1(c2ccccc2)CC1CN1CC[C@@]2(C)c3cc(O)ccc3CC1C2C (stereo not given in full) |  |  | 5.30 | 19.6 | 6.59
27 | CCCC(=N)NCCCNC(=O)C(CC(C)C)NC(=O)CNC(=O)[C@]1(c2ccccc2)CC1CN1CC[C@@]2(C)c3cc(O)ccc3CC1C2C (stereo not given in full) | 118 | 5.02 | 4.97 | 133 | 7.09
28 | CC(C)CC(NC(=O)[C@]1(c2ccccc2)CC1CN1CC[C@@]2(C)c3cc(O)ccc3CC1C2C)C(=O)NCCCCN (stereo not given in full) |  |  | 5.47 | 8.9 | 6.42
29 | CC[C@H](C)[C@H](NC(=O)[C@H](CCCN=C(N)N)NC(=O)[C@H](CCCN=C(N)N)NC(=O)[C@]1(c2ccccc2)C[C@@H]1CN1CC[C@@]2(C)c3cc(O)ccc3CC1C2C)C(=O)OC (stereo not given in full) |  | < 4.60 | 5.34 | 58.7 | 7.11
30 | CCCC(=N)NCCCCCCNC(=O)C(CC(C)C)NC(=O)[C@]1(c2ccccc2)CC1CN1CC[C@@]2(C)c3cc(O)ccc3CC1C2C (stereo not given in full) | 28.4 | 5.46 | 5.72 | 15.6 | 6.91
31 | CCC(=N)NCCCNC(=O)C(CC(C)C)NC(=O)CNC(=O)[C@]1(c2ccccc2)CC1CN1CC[C@@]2(C)c3cc(O)ccc3CC1C2C (stereo not given in full) | 40.5 | 4.98 | 4.96 | 42.5 | 6.59
32 | CCCC(=N)NCCCCCCNC(=O)C(CC(C)C)NC(=O)CNC(=O)[C@]1(c2ccccc2)CC1CN1CC[C@@]2(C)c3cc(O)ccc3CC1C2C (stereo not given in full) | 158 | 5.61 | 5.64 | 125 | 7.81
33 | CC(C)CC(NC(=O)CNC(=O)[C@]1(c2ccccc2)CC1CN1CC[C@@]2(C)c3cc(O)ccc3CC1C2C)C(=O)NCCCCCN (stereo not given in full) | 38.9 | 5.02 | 4.96 | 44.4 | 6.61
34 | CC[C@H](C)[C@H](NC(=O)[C@H](CCCN=C(N)N)NC(=O)[C@H](CCCN=C(N)N)NC(=O)CNC(=O)[C@]1(c2ccccc2)CC1CN1CC[C@@]2(C)c3cc(O)ccc3CC1C2C)C(=O)OC (stereo not given in full) (X1-GRRI-OMe) |  |  |  | 42.4 | 
35 | CC(C)CC(NC(=O)CNC(=O)[C@]1(c2ccccc2)CC1CN1CC[C@@]2(C)c3cc(O)ccc3CC1C2C)C(=O)NCCCN (stereo not given in full) | 37.6 | 4.97 | 4.79 | 57 | 6.55
36 | CCCC(=N)NCCCCNC(=O)C(CC(C)C)NC(=O)CNC(=O)[C@]1(c2ccccc2)CC1CN1CC[C@@]2(C)c3cc(O)ccc3CC1C2C (stereo not given in full) | 107 | 5.14 | 5.17 | 100 | 7.17
37 | CC[C@H](C)[C@H](NC(=O)[C@H](CCCNC(=N)N)NC(=O)[C@H](CCCNC(=N)N)NC(=O)CNC(=O)[C@]1(c2ccccc2)CC1CN1CC[C@@]2(C)c3cc(O)ccc3CC1C2C)C(=O)OC (stereo not given in full) (X1-GRRI-OMe) |  | < 4.60 | 5.64 |  | 7.27
38 | CC(C)CC(NC(=O)[C@]1(c2ccccc2)CC1CN1CC[C@@]2(C)c3cc(O)ccc3CC1C2C)C(=O)NCCCCCN=C(N)N (stereo not given in full) |  |  |  | 12.9 | 
39 | CC(C)CC(NC(=O)CNC(=O)[C@]1(c2ccccc2)CC1CN1CC[C@@]2(C)c3cc(O)ccc3CC1C2C)C(=O)NCCCCCN=C(N)N (stereo not given in full) | 73.1 |  |  | 81.1 | 
40 | CC(C)CC(NC(=O)[C@]1(c2ccccc2)CC1CN1CC[C@@]2(C)c3cc(O)ccc3CC1C2C)C(=O)NCCCCCNC(=N)N (stereo not given in full) |  |  | 5.55 |  | 6.67
41 | CC(C)CC(NC(=O)CNC(=O)[C@]1(c2ccccc2)CC1CN1CC[C@@]2(C)c3cc(O)ccc3CC1C2C)C(=O)NCCCCCCNC(=N)N (stereo not given in full) |  | 5.52 | 5.47 |  | 7.45
